# Test: Toxicity liver stage against HepG2, at 10uM
# Type: cell-based
# Parameters: test concentration 10 uM, cell line HepG2-A16-CD81EGFP
# Settings: human, HepG2-A16-CD81EGFP cells; read-out: INHIBITION
# In short: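 Uninfected HepG2-A16-CD81EGFP cells, 3 × 10^3 per well, 1536-well, plated on prespotted compound at 10 μM final, parasite-free screening media added to match infected plates; puromycin 10 μM positive, DMSO 0.5% negative; run in parallel with 48 h PbLuc assay at 37 °C, 5% CO2; viability by CellTiter-Glo luminescence, normalized to controls.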
row,Structure (SMILES),cytotoxicity at 10 µM [%]
1,Cc1ccccc1C(=O)NC(C)CN1CCOC1=O (centres undefined),4.33
2,CN(C)CCCNCC1CCOC(C)(C)C1 (centres undefined),-8.02
3,CO[C@@H]1CN(c2ccccc2)S(=O)(=O)[C@@]12CCN(S(C)(=O)=O)C2,2.21
4,O=C(c1ccccc1)N(CC1CC1)c1cccnc1,7.27
5,Cc1c(OCC(=O)NCc2ccccc2Cl)c(=O)ccn1C,-40.5
6,CCOC(=O)Cc1csc(NC(=O)c2cc(=O)c(OC)c[nH]2)n1,-43.8
7,COc1ccccc1C1SCC(=O)Nc2c1c(=O)[nH]n2C1CCOCC1 (centres undefined),-5.43
8,COc1cn(CC(=O)N2CCN(c3ccc(F)cc3)CC2)c(C)cc1=O,2.29
9,COCCCNC(=O)C1CN(C(=O)c2cnccn2)C1,0.722
10,O=C(Nc1nc2c(s1)CN(S(=O)(=O)C1CC1)CC2)c1ccccn1,-5.46
11,CCC(C)N1CCc2c(C(=O)N3CCOCC3)n[nH]c2C1 (centres undefined),1.88
12,Cn1cc(CN2CCCn3cnc(COCc4ccco4)c3C2)cn1,7.61
13,Clc1ccc(-n2nnnc2C2(NCc3ccco3)CCCCC2)cc1,15.7
14,Cc1ccn(CC(=O)Nc2cc(-c3ccncc3)[nH]n2)n1,-14.8
15,CNc1cnc(CC2COCCN(CCOc3ccccc3)C2)cn1 (centres undefined),-0.257
16,Cc1cc2cc(C(=O)N[C@@H]3CC[C@@H](N4CCNC(=O)C4)[C@@H]3O)ccc2o1,-5
17,CN(C)C(=O)CN1CCCCC1c1nc(N)ncc1-c1cccc(F)c1 (centres undefined),-3.68
18,Cc1nc(-c2ccccc2)sc1CNC(=O)c1ccc(=O)n(C)c1,-6.09
19,O=C(Nc1cccnc1N1CCSCC1)c1ccc2c(c1)CCO2,-0.678
20,CCOCCOC(C)C(=O)Nc1ccnn1-c1ccccc1C (centres undefined),-0.308
21,CCc1nc(NS(=O)(=O)c2cccc(F)c2C)no1,5.18
22,c1ncn(Cc2ccc(CNCc3ccc4c(c3)OCCO4)cc2)n1,-1.66

row,Structure (SMILES),cytotoxicity at 10 µM [%]
1,CCCSCC(=O)NCc1cccc(CN(C)CC)c1,-0.823
2,COc1ccc(C(C)NCc2nnc(C)s2)cc1F (centres undefined),-19.8
3,COc1cccc(CNC(=O)C(C)N2CC(n3nc(C)cc3C)C2)c1 (centres undefined),0.868
4,COC(=O)C1CN(Cc2ccc(-c3ccncc3)cc2F)C[C@@H](C)O1 (some centres undefined),1.63
5,O=C(Nc1ccccc1)C1CCCN(C(=O)Cn2cncn2)C1 (centres undefined),16.3
6,O=C(NCCCC(=O)N1Cc2ccccc2C1)NCc1nccs1,-1.37
7,Cc1nc(CNC(C)c2cccc(S(=O)(=O)N(C)C)c2)no1 (centres undefined),0.956
8,CCOc1cncc(N2CCN(c3ccccc3O)CC2)n1,25.7
9,CC(C)(C)c1cnc(CN2CCC(CO)CC2)o1,-5.6
10,CN1CCN(C(=O)C2SCCc3sccc32)CC1 (centres undefined),-12.6
11,CN(CCOc1cccc(CNS(C)(=O)=O)c1)C1CCOCC1,2.37
12,CC(C)NC(=O)CCNC(=O)c1cc(Br)cn1C(C)C,4.33
13,NC(=O)c1ccc(N2CCCCC2)c(NC(=O)c2ccc(Br)cc2)c1,11.1
14,Fc1ccc(CN2CCOC(Cn3cncn3)C2)c2ncccc12 (centres undefined),0.219
15,Cc1cc(C)n(C2CN(CC(=O)N(C)Cc3ccco3)C2)n1,-4.42
16,CNc1cc(N2CCCC2CNCc2cccc(C(N)=O)c2)ncn1 (centres undefined),-7.72
17,Cc1nc(C)n(C2CCCN(C(=O)Cc3ccc4c(c3)CCC4)C2)n1 (centres undefined),-10.3
18,CSc1ccc(NC(=O)Cc2cccc(O)c2)nc1,-4.3
19,CN(C(=O)c1ccco1)C1CCC(NC(=O)OC(C)(C)C)CC1 (centres undefined),8.12
20,Clc1ccc(-c2cnc(CNC3CCc4ncnn4C3)o2)cc1 (centres undefined),-4.36
21,N#Cc1c(Cl)nsc1N1CCN(CC2CC2)CC1,28.5
22,Cc1cnn(CCNCc2c(C)nn(Cc3ccccc3)c2C)c1,-3.46

row,Structure (SMILES),cytotoxicity at 10 µM [%]
1,CC(C)CN(CC(O)c1ccc(F)cc1)C(=O)c1cc[nH]n1 (centres undefined),-5.71
2,Cc1nc(C(C)C)sc1C(=O)NS(=O)(=O)c1ccc(C#N)cc1,-6.94
3,COc1cc(N2CC[C@@H]3OCCN(C)[C@H]3CC2)ncn1,-96.6
4,CC(C)n1nc(CN2CCCC2=O)c2c1CN(C(=O)c1ccco1)C2,5.35
5,O=C(c1ccoc1)N1CCO[C@@H]2CNC[C@@H]21,-99.9
6,O=C(c1ccno1)N1CC[C@@H]2CN(C3CCOCC3)CCO[C@@H]2C1,-102
7,O=C(Cc1ccsc1)N1C[C@@H]2COC[C@]2(COc2cccnc2)C1,-99.3
8,COc1cccc(OC)c1-c1ccnc2cc(CC(=O)NC3CC3)nn12,-2.67
9,CCNc1nc(-c2cccnc2)c(-c2ccnc(N3CCOCC3)n2)s1,-10.1
10,CCc1cc(N2CCCC(CC)(C(=O)O)C2)nc(N2CCOCC2)n1 (centres undefined),0.701
11,COc1cccc2ccc(CN3CCN(c4ncccn4)CC3)nc12,-2.13
12,CCOc1cc(CNCc2nc(C)cc(=O)[nH]2)c(Cl)cc1OC(C)C,-7.83
13,O=C1N(CCCc2ccccc2)CCCC1(O)CNCC1CCCCC1 (centres undefined),-0.106
14,CC(=O)Nc1ccc2nc(-c3nccn3CCCN(C)C)ccc2c1,-6.07
15,CCc1ncc2c(n1)CN(C(=O)c1c(C)[nH]c(C(C)=O)c1C)C2,-45.9
16,COCCn1cnnc1Cn1ccnc1-c1ccsc1,8.61
17,Cc1noc(C)c1-c1n[nH]c2c1CN(S(=O)(=O)c1ccsc1)CC2,5.6
18,CCOc1ccc(CNCc2cccnc2N(C)C)cc1,-6.5
19,COc1cccc(Cl)c1-c1cc(CN)ccc1F,-5.3
20,Cc1cc(C(=O)N2CCC(CCn3cccn3)CC2)c(C)o1,-5.27
21,CC(C)[C@@H]1CN(C(=O)C2(c3ccccc3)CCN(C)CC2)C[C@H]1N(C)C,-32
22,Cc1cc(C)n(Cc2cc(C(=O)N3CCCC3c3ccccn3)n[nH]2)n1 (centres undefined),0.739

row,Structure (SMILES),cytotoxicity at 10 µM [%]
1,Cc1ccc(C2(CN3CCN(c4ncccn4)CC3)CCNCC2)nc1,-10.1
2,Cc1cc2nc(C(C)C)cc(NCCc3cccn3C)n2n1,0.407
3,CCCN1CCN(Cc2cn(CCC(N)=O)c3ccccc23)CC1,4.7
4,CCOCC(C)(C)NC(=O)Nc1cc(F)ccc1OC,-3.12
5,Fc1cccc(Cl)c1Cn1ncnc1CSCCN1CCCC1,-0.454
6,O=C(NCCN1CCOC1=O)c1ccc2sccc2c1,12.9
7,Cc1ccccc1N1CCCN(CC2(O)CCCNC2)CC1 (centres undefined),-6.1
8,Cc1ccc(C)c(C(NC2CCCC2)c2cccnc2)c1 (centres undefined),23.5
9,O=C(NCCc1ccncc1)C1CCN(Cc2ccco2)CC1,26.1
10,Cc1ccsc1C(=O)NCc1ccnc(OCC(F)(F)F)c1,-6.19
11,CC(NC(=O)NCCOc1ccc(Cl)cc1)c1nncn1C (centres undefined),-8.47
12,CC(O)CNC(=O)NCc1ccc(N2CCNC(=O)C2)cc1 (centres undefined),-7.23
13,CCc1cnc(CN(C(C)=O)C2CCN(CCc3cccs3)C2)o1 (centres undefined),-6.78
14,CC(C)c1ncc2c(n1)CN(Cc1nc(Cc3ccccc3)no1)CC2,-14.6
15,CCC(CNC(=O)Nc1cnn(CC)c1)N1CCCC1 (centres undefined),-1.47
16,CN1CCOC(CNCCc2ccccn2)C1 (centres undefined),-4.77
17,Cc1nc(C)n(CC2CCCN2Cc2nc3ccccc3nc2C)n1 (centres undefined),6.21
18,Cc1ccc(-c2nc(CN3CCC(C(=O)N(C)C)CC3)cs2)o1,1.32
19,Cc1ccc(C)c(NC(=O)N(C)Cc2cnn(C)c2)c1,-3.02
20,c1csc(-c2noc(CCCN3CCCC3Cn3cccn3)n2)c1 (centres undefined),-7.47
21,COCCNC(=O)Nc1ccc(F)c(C(N)=O)c1,-6.46
22,CC(=O)Nc1nc(CN2CCCC2Cn2cc(C)cn2)cs1 (centres undefined),3.22

row,Structure (SMILES),cytotoxicity at 10 µM [%]
1,CC(C)C(=O)N1CCC2(CC1)NC(=O)c1ccccc12,-0.787
2,CC(C)CNC(=O)N1CCC2(CC1)OC(C(N)=O)Cn1ccnc12 (centres undefined),-103
3,CO[C@@H]1CCN(S(=O)(=O)c2cn(C)cn2)[C@H]1Cc1ccncc1,4.05
4,CC(=O)N1[C@@H](C(=O)NCC2CC2)C[C@@H]2CN(Cc3nccs3)C[C@@H]21,1.7
5,Cn1cccc1CN1CCC2(CC1)CCN(C(=O)c1cnccn1)CC2,-147
6,O=C([C@H]1CN(Cc2ccoc2)C[C@H]2OCC[C@@H]12)N1CCCCO1,7.86
7,O=C(NCCc1cccs1)[C@H]1CO[C@H]2CCNC[C@H]2C1,2.11
8,COc1ccc(CN2CC[C@H]3[C@H]2CCN3C(=O)c2cnn(C)c2)cc1,7.9
9,O=C1N(Cc2ccncc2)CCC12CCCN(c1ncc(F)cn1)C2 (centres undefined),-7.38
10,CC(C)C(=O)N1CCc2onc(C(=O)NCCN(C)C)c2C1,5.56
11,Cn1ccnc1CN1C[C@@H]2[C@@H](C1)OCC(=O)N2CC1CCCC1,-4.48
12,CN(C)C(=O)COCc1nnc2n1CCN(Cc1ccsc1)C2,7.16
13,Cc1nc(CN2C[C@@H]3CN(C(=O)c4cccn4C)C[C@@H]3C2=O)cs1,1.88
14,CC1CCN(C(=O)[C@H]2CC[C@@H]3[C@@H](CCN3Cc3nccs3)O2)CC1,4.62
15,Cc1ccc(N2CCC3(CN(CCO)CCC3(F)F)C2)nn1 (centres undefined),7.28
16,CC1N(c2cnn(C)c2)C(=O)COC12CCN(c1ccccn1)CC2 (centres undefined),-5.31
17,Cn1cc(CN2C[C@@H]3COC[C@@H](C(=O)N4CCCCO4)[C@@H]3C2)cn1,-1.57
18,COCCN1C[C@@H]2[C@@H](OC)CCN(C(=O)Cc3ccsc3)[C@@H]2C1,7.68
19,CN(Cc1cccs1)C1CCC[C@@H]2CN(C(N)=O)C[C@H]12 (some centres undefined),18.6
20,O=C(Cc1cccc(F)c1)N1CCN2C[C@H](Oc3cncnc3)C[C@H]2C1,6.1
21,O=C(CC1[C@H]2CN(C(=O)Cc3ccccn3)C[C@@H]12)Nc1cccnc1 (some centres undefined),10.1

# From ChEMBL document CHEMBL4513216, “Probing the Open Global Health Chemical Diversity Library for Multistage-Active Starting Points for Next-Generation Antimalarials” (ACS Infect Dis, 2020)
